Assays:
[1] = system: plasma Aβ40, Aβ42, and total Aβ; test: SAD study pharmacodynamic effects on plasma Aβ; type: in vivo, human
Outline: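 Single oral doses of 10–1200 mg were given as solution or capsule. Blood tubes were inverted and iced, then centrifuged within 30 min at room temperature for 15 min at about 1000g. Plasma was stored at −80°C. Aβ40 and Aβ42 were measured by Luminex duplex immunoassay and total Aβ by MSD, in duplicate.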

CYP3A4 [2] = target: T1, CYP3A4 (Homo sapiens, UniProt P08684); test: Preclinical CYP3A4 time-dependent inhibition, induction and metabolism; type: in vitro ADME
T1 sequence (P08684 whole entry): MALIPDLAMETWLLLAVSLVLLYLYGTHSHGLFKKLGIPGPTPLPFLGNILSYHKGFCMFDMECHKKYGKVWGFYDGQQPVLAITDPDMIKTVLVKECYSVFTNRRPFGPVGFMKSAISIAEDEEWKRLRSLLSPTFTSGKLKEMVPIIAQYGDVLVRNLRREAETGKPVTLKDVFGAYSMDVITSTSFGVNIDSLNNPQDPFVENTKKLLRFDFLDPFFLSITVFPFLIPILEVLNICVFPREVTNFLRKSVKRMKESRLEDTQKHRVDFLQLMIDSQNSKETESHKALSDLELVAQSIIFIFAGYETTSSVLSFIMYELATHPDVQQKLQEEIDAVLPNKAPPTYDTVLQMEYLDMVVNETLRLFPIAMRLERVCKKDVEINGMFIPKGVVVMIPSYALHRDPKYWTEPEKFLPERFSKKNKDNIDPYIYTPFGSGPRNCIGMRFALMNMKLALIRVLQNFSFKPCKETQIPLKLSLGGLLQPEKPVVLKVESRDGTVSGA

[3] = SAD study safety and tolerability; type: in vivo, human
Outline: (§1)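 Single-dose subjects, placebo-controlled and double-blind, were assessed by vital signs, physical examination, 12-lead ECG and clinical laboratory tests. AEs were spontaneously reported or elicited, and their onset, duration, intensity, seriousness, relatedness and action taken were recorded. AEs were tabulated by MedDRA 12.1 system organ class and preferred term.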

[4] = MAD study safety and tolerability; type: in vivo, human
Outline: as §1, with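 “Multiple-dose healthy young” for “Single-dose subjects, placebo-controlled”, “elderly subjects” for “double-blind,”, “coded” for “tabulated”, “term. Columbia suicidality ratings were also collected.” for “term.”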

CYP3A4 [5] = target: T1, CYP3A4; test: Plasma 4βHC biomarker of CYP3A4 in the MAD study; type: in vivo; details: any treatment cohort of the MAD study
Outline: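 During once-daily multiple dosing, plasma 4β-hydroxycholesterol was quantified by validated LC-MS/MS (LLOQ 2 ng/ml for 50 μl plasma). 4α-Hydroxycholesterol and total cholesterol were measured as normalisation factors.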

CSF Aβ42 = test: Indirect-response simulation of CSF Aβ42 lowering from MAD exposure-response; design: species or system human; details: MAD exposure-response model, Fig. 3F
[6] = system: brain and CSF Aβ42 and Aβ40; details: dogs; ref Toyn et al., 2016; cited from earlier work

SMILES: CNc1nc(Nc2ccc(-n3cnc(C)n3)c(OC)c2)nc2c1CC[C@H]2c1ccc(F)cc1 [BMS-932481, (S)-7-(4-fluorophenyl)-N2-(3-methoxy-4-(3-methyl-1H-1,2,4-triazol-1-yl)phenyl)-N4-methyl-6,7-dihydro-5H-cyclopenta[d]pyrimidine-2,4-diamine]
- change in plasma total Aβ ([1]; single dose cohorts): No changes
- effect on plasma Aβ42 and Aβ40 ([1]; single-dose): dose-dependently decreased
- metabolizing enzyme (CYP3A4 [2]): primarily metabolized by CYP3A4
- KI (inactivation) (CYP3A4 [2]; human): 82.5 µM
- induction of CYP3A4 enzyme activity (CYP3A4 [2]; preclinical): weak inducer
- findings on ECG parameters [3]: no clinical relevant findings
- AEs ([3]; 10 mg): 3 (50.0) n (%)
- Deaths ([3]; 10 mg): 0 n (%)
- Discontinuation due to AEs ([3]; 10 mg): 0 n (%)
- Drug-related AEs ([3]; 10 mg): 0 n (%)
- SAEs ([3]; 10 mg): 0 n (%)
- AEs ([3]; 30 mg): 2 (33.3) n (%)
- Deaths ([3]; 30 mg): 0 n (%)
- Discontinuation due to AEs ([3]; 30 mg): 0 n (%)
- Drug-related AEs ([3]; 30 mg): 0 n (%)
- SAEs ([3]; 30 mg): 0 n (%)
- AEs ([3]; 100 mg): 1 (16.7) n (%)
- Deaths ([3]; 100 mg): 0 n (%)
- Discontinuation due to AEs ([3]; 100 mg): 0 n (%)
- Drug-related AEs ([3]; 100 mg): 0 n (%)
- SAEs ([3]; 100 mg): 0 n (%)
- AEs ([3]; 300 mg P2 (cross-over phase 2)): 0 n (%)
- Deaths ([3]; 300 mg P2 (cross-over phase 2)): 0 n (%)
- Discontinuation due to AEs ([3]; 300 mg P2 (cross-over phase 2)): 0 n (%)
- Drug-related AEs ([3]; 300 mg P2 (cross-over phase 2)): 0 n (%)
- SAEs ([3]; 300 mg P2 (cross-over phase 2)): 0 n (%)
- AEs ([3]; 300 mg P3 (cross-over phase 3)): 1 (16.7) n (%)
- Deaths ([3]; 300 mg P3 (cross-over phase 3)): 0 n (%)
- Discontinuation due to AEs ([3]; 300 mg P3 (cross-over phase 3)): 0 n (%)
- Drug-related AEs ([3]; 300 mg P3 (cross-over phase 3)): 0 n (%)
- SAEs ([3]; 300 mg P3 (cross-over phase 3)): 0 n (%)
- AEs ([3]; 300 mg P (cross-over phase 1)): 0 n (%)
- Deaths ([3]; 300 mg P (cross-over phase 1)): 0 n (%)
- Discontinuation due to AEs ([3]; 300 mg P (cross-over phase 1)): 0 n (%)
- Drug-related AEs ([3]; 300 mg P (cross-over phase 1)): 0 n (%)
- SAEs ([3]; 300 mg P (cross-over phase 1)): 0 n (%)
- AEs ([3]; 600 mg): 0 n (%)
- Deaths ([3]; 600 mg): 0 n (%)
- Discontinuation due to AEs ([3]; 600 mg): 0 n (%)
- Drug-related AEs ([3]; 600 mg): 0 n (%)
- SAEs ([3]; 600 mg): 0 n (%)
- AEs ([3]; 900 mg): 3 (50.0) n (%)
- Deaths ([3]; 900 mg): 0 n (%)
- Discontinuation due to AEs ([3]; 900 mg): 0 n (%)
- Drug-related AEs ([3]; 900 mg): 1 (16.7) n (%)
- SAEs ([3]; 900 mg): 0 n (%)
- Deaths ([3]; 900 mg C (CSF panel)): 0 n (%)
- Discontinuation due to AEs ([3]; 900 mg C (CSF panel)): 0 n (%)
- Drug-related AEs ([3]; 900 mg C (CSF panel)): 1 (10.0) n (%)
- SAEs ([3]; 900 mg C (CSF panel)): 0 n (%)
- AEs ([3]; 900 mg El (elderly)): 0 n (%)
- Deaths ([3]; 900 mg El (elderly)): 0 n (%)
- Discontinuation due to AEs ([3]; 900 mg El (elderly)): 0 n (%)
- Drug-related AEs ([3]; 900 mg El (elderly)): 0 n (%)
- SAEs ([3]; 900 mg El (elderly)): 0 n (%)
- AEs ([3]; 1200 mg): 0 n (%)
- Deaths ([3]; 1200 mg): 0 n (%)
- Discontinuation due to AEs ([3]; 1200 mg): 0 n (%)
- Drug-related AEs ([3]; 1200 mg): 0 n (%)
- SAEs ([3]; 1200 mg): 0 n (%)
- tolerability after a single dose ([3]; 10 to 1200 mg, healthy subjects): generally well tolerated
- AEs ([3]; all treated): 17 (27.9) n (%)
- Deaths ([3]; all treated): 0 n (%)
- Discontinuation due to AEs ([3]; all treated): 0 n (%)
- Drug-related AEs ([3]; all treated): 2 (3.3) n (%)
- SAEs ([3]; all treated): 0 n (%)
- participants with drug-related AEs ([3]; two participants): 3.3%
- ECG- or vital sign–related AEs ([4]; MAD): no ECG- or vital sign–related AEs
- subjects with increases in total bilirubin ([4]; MAD 50 mg, three of six): 50%
- subjects with low leukocyte counts ([4]; MAD 50 mg, three of six): 50%
- subjects with increases in total bilirubin ([4]; MAD 100 mg, three of six): 50%
- subjects with increases in bilirubin ([4]; MAD 200 mg, five of six): 83%
- subjects with low estimated creatinine clearance ([4]; MAD 200 mg, three of six): 50%
- subjects with low leukocyte counts ([4]; MAD 200 mg, three of six): 50%
- AEs ([4]; MAD, 50 mg): 5 (83.3) n (%)
- Deaths ([4]; MAD, 50 mg): 0 n (%)
- Discontinuation due to AEs ([4]; MAD, 50 mg): 0 n (%)
- Elevated ALT (marked laboratory abnormality) ([4]; MAD, 50 mg): 0 n (%)
- Elevated bilirubin (marked laboratory abnormality) ([4]; MAD, 50 mg): 3 (50.0) n (%)
- Elevates AST (marked laboratory abnormality) ([4]; MAD, 50 mg): 0 n (%)
- Low hematocrit (marked laboratory abnormality) ([4]; MAD, 50 mg): 1 (16.7) n (%)
- Low hemoglobin (marked laboratory abnormality) ([4]; MAD, 50 mg): 2 (33.3) n (%)
- Low leukocytes (marked laboratory abnormality) ([4]; MAD, 50 mg): 3 (50.0) n (%)
- Low lymphocytes (marked laboratory abnormality) ([4]; MAD, 50 mg): 1 (16.7) n (%)
- Low neutrophils (marked laboratory abnormality) ([4]; MAD, 50 mg): 0 n (%)
- SAEs ([4]; MAD, 50 mg): 0 n (%)
- Treatment-related AEs ([4]; MAD, 50 mg): 3 (50.0) n (%)
- AEs ([4]; MAD, 100 mg): 4 (66.7) n (%)
- Deaths ([4]; MAD, 100 mg): 0 n (%)
- Discontinuation due to AEs ([4]; MAD, 100 mg): 0 n (%)
- Elevated ALT (marked laboratory abnormality) ([4]; MAD, 100 mg): 0 n (%)
- Elevated bilirubin (marked laboratory abnormality) ([4]; MAD, 100 mg): 3 (50.0) n (%)
- Elevates AST (marked laboratory abnormality) ([4]; MAD, 100 mg): 0 n (%)
- Low hematocrit (marked laboratory abnormality) ([4]; MAD, 100 mg): 1 (16.7) n (%)
- Low hemoglobin (marked laboratory abnormality) ([4]; MAD, 100 mg): 1 (16.7) n (%)
- Low leukocytes (marked laboratory abnormality) ([4]; MAD, 100 mg): 1 (16.7) n (%)
- Low lymphocytes (marked laboratory abnormality) ([4]; MAD, 100 mg): 0 n (%)
- Low neutrophils (marked laboratory abnormality) ([4]; MAD, 100 mg): 1 (16.7) n (%)
- SAEs ([4]; MAD, 100 mg): 0 n (%)
- Treatment-related AEs ([4]; MAD, 100 mg): 1 (16.7) n (%)
- AEs ([4]; MAD, 200 mg): 6 (100.0) n (%)
- Deaths ([4]; MAD, 200 mg): 0 n (%)
- Discontinuation due to AEs ([4]; MAD, 200 mg): 2 (33.3) n (%)
- Elevated ALT (marked laboratory abnormality) ([4]; MAD, 200 mg): 4 (66.7) n (%)
- Elevated bilirubin (marked laboratory abnormality) ([4]; MAD, 200 mg): 5 (83.3) n (%)
- Elevates AST (marked laboratory abnormality) ([4]; MAD, 200 mg): 2 (33.3) n (%)
- Low hematocrit (marked laboratory abnormality) ([4]; MAD, 200 mg): 0 n (%)
- Low hemoglobin (marked laboratory abnormality) ([4]; MAD, 200 mg): 1 (16.7) n (%)
- Low leukocytes (marked laboratory abnormality) ([4]; MAD, 200 mg): 3 (50.0) n (%)
- Low lymphocytes (marked laboratory abnormality) ([4]; MAD, 200 mg): 0 n (%)
- Low neutrophils (marked laboratory abnormality) ([4]; MAD, 200 mg): 2 (33.3) n (%)
- SAEs ([4]; MAD, 200 mg): 2 (33.3) n (%)
- Treatment-related AEs ([4]; MAD, 200 mg): 4 (66.7) n (%)
- subjects with AEs ([4]; MAD, 15 subjects): 83.3%
- AEs ([4]; MAD, all BMS-932481 doses): 15 (83.3) n (%)
- Deaths ([4]; MAD, all BMS-932481 doses): 0 n (%)
- Discontinuation due to AEs ([4]; MAD, all BMS-932481 doses): 2 (11.1) n (%)
- Elevated ALT (marked laboratory abnormality) ([4]; MAD, all BMS-932481 doses): 4 (22.2) n (%)
- Elevated bilirubin (marked laboratory abnormality) ([4]; MAD, all BMS-932481 doses): 11 (61.1) n (%)
- Elevates AST (marked laboratory abnormality) ([4]; MAD, all BMS-932481 doses): 2 (11.1) n (%)
- Low hematocrit (marked laboratory abnormality) ([4]; MAD, all BMS-932481 doses): 2 (11.1) n (%)
- Low hemoglobin (marked laboratory abnormality) ([4]; MAD, all BMS-932481 doses): 4 (22.2) n (%)
- Low leukocytes (marked laboratory abnormality) ([4]; MAD, all BMS-932481 doses): 7 (38.9) n (%)
- Low lymphocytes (marked laboratory abnormality) ([4]; MAD, all BMS-932481 doses): 1 (5.6) n (%)
- Low neutrophils (marked laboratory abnormality) ([4]; MAD, all BMS-932481 doses): 3 (16.7) n (%)
- SAEs ([4]; MAD, all BMS-932481 doses): 2 (11.1) n (%)
- Treatment-related AEs ([4]; MAD, all BMS-932481 doses): 8 (44.4) n (%)
- subjects with treatment-related AEs ([4]; MAD, eight subjects): 44.4%
- CSF Aβ42 lowering at exposures at which increases in liver enzymes were observed ([4]; after multiple dosing): greater than 70%
- changes in 4βHC levels (CYP3A4 [5]): no significant changes
- decrease of CSF Aβ42 levels within exposures free of liver toxicity findings (CSF Aβ42): ≤ 25%
- Aβ42 and Aβ40 lowering in both the brain and CSF [6]: dose-dependent

From publication PMC4931877 (The Journal of Pharmacology and Experimental Therapeutics, 2016)
